The record followed here is ChEMBL document CHEMBL1141778, “Iminosugar-producing Thai medicinal plants” (J Nat Prod, 2005).

Each structure is given as a SMILES string. Active and inactive are the calls of the source. No cut-off for these calls is given here.

A short description of experiment [1]: Inhibition of alpha-L-fucosidase. An outline of the steps:
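Bovine epididymis alpha-L-fucosidase at pH 5.5 with the matching p-nitrophenyl glycoside as substrate. The reaction was stopped with 400 mM Na2CO3, and released p-nitrophenol was read at 400 nm.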

The test system of the next experiment is Prunus dulcis. The experiment can be described thus: (§1) Inhibition of almond beta-glucosidase. An outline of the steps: (§2)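 The substrate was the matching p-nitrophenyl glycoside. Reactions were terminated with 400 mM Na2CO3, and liberated p-nitrophenol was measured spectrophotometrically at 400 nm.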
Experiment [2] can be described thus: Inhibition of bovine liver beta-galactosidase. Details: species or system Bos taurus. The method, boiled down: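 Bovine liver beta-galactosidase at pH 6.8 with the matching p-nitrophenyl glycoside substrate. Stopped by adding 400 mM Na2CO3; released p-nitrophenol was measured at 400 nm.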
Experiment [3] in a line: as §1. Further details: species or system Prunus dulcis. The method, boiled down: as §2
The target of experiment [4] is T1, Sucrase-isomaltase, intestinal (Rattus norvegicus, UniProt P23739). The experiment can be described thus: Inhibition of rat intestinal isomaltase. An outline of the steps:
(§3)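 Enzyme source was brush border membranes prepared from rat small intestine, assayed at pH 5.8 with sucrose (sucrase) or isomaltose (isomaltase) as substrate. Released D-glucose was quantified colorimetrically with a glucose test kit.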

In experiment [5] the target is T1, Sucrase-isomaltase, intestinal. The experiment can be described thus: Inhibition of rat intestinal sucrase. The method, boiled down:
as §3

T1 sequence (P23739 1-1013 limits assumed): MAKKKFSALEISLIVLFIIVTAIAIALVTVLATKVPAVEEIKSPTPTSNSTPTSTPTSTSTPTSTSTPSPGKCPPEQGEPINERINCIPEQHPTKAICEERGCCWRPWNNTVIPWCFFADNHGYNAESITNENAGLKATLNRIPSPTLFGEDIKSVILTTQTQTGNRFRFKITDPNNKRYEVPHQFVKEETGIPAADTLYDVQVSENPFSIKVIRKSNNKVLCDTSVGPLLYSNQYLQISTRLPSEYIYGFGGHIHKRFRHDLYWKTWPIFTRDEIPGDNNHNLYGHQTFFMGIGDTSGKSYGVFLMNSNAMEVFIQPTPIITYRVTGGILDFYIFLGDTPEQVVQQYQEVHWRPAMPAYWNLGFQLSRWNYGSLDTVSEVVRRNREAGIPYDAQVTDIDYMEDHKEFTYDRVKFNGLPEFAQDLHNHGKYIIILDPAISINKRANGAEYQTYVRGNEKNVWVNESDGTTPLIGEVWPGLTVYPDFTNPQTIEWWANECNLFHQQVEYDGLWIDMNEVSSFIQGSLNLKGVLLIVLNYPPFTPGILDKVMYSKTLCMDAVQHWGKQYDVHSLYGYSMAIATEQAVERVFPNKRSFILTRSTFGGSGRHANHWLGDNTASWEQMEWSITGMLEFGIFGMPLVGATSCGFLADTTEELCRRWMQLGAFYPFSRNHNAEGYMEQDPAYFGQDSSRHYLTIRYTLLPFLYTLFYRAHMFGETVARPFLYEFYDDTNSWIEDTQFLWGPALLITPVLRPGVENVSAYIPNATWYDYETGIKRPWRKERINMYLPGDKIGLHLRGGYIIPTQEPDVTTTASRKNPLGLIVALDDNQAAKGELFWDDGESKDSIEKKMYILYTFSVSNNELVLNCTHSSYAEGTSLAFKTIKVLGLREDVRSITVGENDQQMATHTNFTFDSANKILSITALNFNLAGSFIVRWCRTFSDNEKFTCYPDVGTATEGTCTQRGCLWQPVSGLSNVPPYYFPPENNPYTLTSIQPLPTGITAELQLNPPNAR
T1 sequence (P23739 1014-1841 limits assumed): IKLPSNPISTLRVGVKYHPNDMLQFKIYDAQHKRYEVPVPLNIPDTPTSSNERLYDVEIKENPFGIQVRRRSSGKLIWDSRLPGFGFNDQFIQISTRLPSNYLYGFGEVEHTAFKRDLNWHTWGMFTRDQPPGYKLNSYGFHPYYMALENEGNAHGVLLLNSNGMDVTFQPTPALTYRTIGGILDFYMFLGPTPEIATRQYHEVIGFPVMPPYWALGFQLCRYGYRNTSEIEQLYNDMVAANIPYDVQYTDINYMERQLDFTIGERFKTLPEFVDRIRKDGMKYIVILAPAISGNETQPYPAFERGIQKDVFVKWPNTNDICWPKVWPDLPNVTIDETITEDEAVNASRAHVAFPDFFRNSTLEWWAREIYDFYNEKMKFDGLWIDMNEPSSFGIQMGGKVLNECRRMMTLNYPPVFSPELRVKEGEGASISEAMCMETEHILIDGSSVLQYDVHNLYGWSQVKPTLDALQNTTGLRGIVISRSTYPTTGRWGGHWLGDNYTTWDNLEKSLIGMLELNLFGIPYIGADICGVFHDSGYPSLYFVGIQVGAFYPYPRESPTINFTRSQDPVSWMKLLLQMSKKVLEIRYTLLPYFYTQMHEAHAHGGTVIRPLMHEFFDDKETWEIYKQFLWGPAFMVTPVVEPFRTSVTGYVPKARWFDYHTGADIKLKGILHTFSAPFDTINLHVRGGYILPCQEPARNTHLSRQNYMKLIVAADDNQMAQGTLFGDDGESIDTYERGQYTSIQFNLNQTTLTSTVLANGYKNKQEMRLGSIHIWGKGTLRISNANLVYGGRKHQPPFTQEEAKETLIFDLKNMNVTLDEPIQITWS

By Ki is commonly meant a measure of affinity in units of concentration, obtained from inhibition or displacement. A lower Ki goes with a stronger hold on the target. `C[C@@H]1O[C@@H](O[C@@H]2CN[C@H](CO)[C@@H](O)[C@@H]2O)[C@H](O)[C@H](O)[C@H]1O`: the Ki in experiment [1] was 0.06 µM.
Usually IC50 stands for the concentration needed to halve the response being measured. Regarding `OC[C@H]1N[C@H](CO)[C@@H](O[C@@H]2O[C@H](CO)[C@@H](O)[C@H](O)[C@H]2O)[C@@H]1O`, the outcome in the experiment on Prunus dulcis was inactive. Moreover, the IC50 in experiment [2] was 270 µM.
Regarding `OC[C@H]1N[C@H](CO)[C@@H](O)[C@H]1O`, the figures for the IC50 in experiment [3] and in experiment [2] were 7.8 µM and 3.3 µM, respectively.
On to `OC[C@H]1NC[C@@H](O)[C@@H](O[C@@H]2O[C@H](CO)[C@@H](O)[C@H](O)[C@H]2O)[C@@H]1O`, for which, in experiment [1], the outcome was inactive.
As to `OC[C@@H]1N[C@H](CO)[C@@H](O)[C@@H]1O`, the IC50 in experiment [3] was determined as 320 µM; in experiment [4], 1000 µM; in experiment [5], 1000 µM.
On to `OC[C@H]1O[C@H](OC[C@H]2NC[C@@H](O)[C@@H](O)[C@@H]2O)[C@H](O)[C@@H](O)[C@@H]1O`, for which the Ki in experiment [1] stood at 19 µM. That is a double-digit micromolar value.
Turning to `OC[C@H]1NC[C@@H](O)[C@@H](O)[C@@H]1O[C@@H]1O[C@H](CO)[C@@H](O)[C@H](O)[C@H]1O`, the result in experiment [1] was inactive.
On the same count and under the same terms, the value for `OC[C@H]1NC[C@@H](O[C@H]2O[C@H](CO)[C@H](O)[C@H](O)[C@H]2O)[C@@H](O)[C@@H]1O` was “inactive”.
Regarding `OC[C@H]1NC[C@@H](O[C@@H]2O[C@H](CO)[C@@H](O)[C@H](O)[C@H]2O)[C@@H](O)[C@@H]1O`, in experiment [1], the outcome was inactive.
